Experiments:
Aspergillus fumigatus = assay: In vitro antifungal activity against Aspergillus fumigatus; format: functional
Procedure, shortened: (§1)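 Fungal growth-inhibition screen (Godefroi method) against dermatophytes, yeasts, moulds and other fungi. The value is the lowest concentration (µg/mL) giving total inhibition of growth, tested up to 100 µg/mL.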

Candida albicans = assay: In vitro antifungal activity against Candida albicans; format: functional; procedure, shortened: as §1
Candida tropicalis = assay: In vitro antifungal activity against Candida tropicalis; format: functional; procedure, shortened: as §1
Cryptococcus neoformans = assay: In vitro antifungal activity against Cryptococcus neoformans; format: functional; procedure, shortened: as §1
Microsporum canis = assay: In vitro antifungal activity against Microsporum canis; format: functional; procedure, shortened: as §1
[1] = In vitro antifungal activity against Mucor sp; format: functional; procedure, shortened: as §1
Phialophora verrucosa = assay: In vitro antifungal activity against Phialophora verrucosa; format: functional; procedure, shortened: as §1
Saprolegnia = assay: In vitro antifungal activity against Saprolegnia sp; format: functional; procedure, shortened: as §1
Sporothrix schenckii = assay: In vitro antifungal activity against Sporothrix schenck ii; format: functional; procedure, shortened: as §1
Trichophyton benhamiae = assay: In vitro antifungal activity against Trichophyton mentagrophytes; format: functional, Arthroderma benhamiae; procedure, shortened: as §1
Trichophyton rubrum = assay: In vitro antifungal activity against Trichophyton rubrum; format: functional; procedure, shortened: as §1
[2] = In vivo activity against microsporosis guinea pig, measured as the ratio of animals cured/animals infected (C/I) at dose 10 mg/kg; C/I = 1/2; format: functional
[3] = In vivo activity against vaginal candidoses in rats, measured as the ratio of animals cured/animals infected (C/I) at dose 2.5 mg/kg; C/I = 0/2; format: functional
[4] = In vivo activity against microsporosis guinea pig, measured as the ratio of animals cured/animals infected (C/I) at dose 2.5 mg/kg; C/I = 0/2; format: functional
[5] = In vivo activity against microsporosis guinea pig, measured as the ratio of animals cured/animals infected (C/I) at dose 10 mg/kg; C/I = 2/2; format: functional
[6] = In vivo activity against vaginal candidoses in rats, measured as the ratio of animals cured/animals infected (C/I) at dose 2.5 mg/kg; C/I = 1/2; format: functional
[7] = In vivo activity against microsporosis guinea pig, measured as the ratio of animals cured/animals infected (C/I) at dose 10 mg/kg; C/I = 0/2; format: functional
[8] = In vivo activity against vaginal candidoses in rats, measured as the ratio of animals cured/animals infected (C/I) at dose 2.5 mg/kg; C/I = 4/6; format: functional
[9] = In vivo activity against vaginal candidoses in rats, measured as the ratio of animals cured/animals infected (C/I) at dose 1.25 mg/kg; C/I = 0/2; format: functional

SMILES	Inhibition (Aspergillus fumigatus) [µg/mL]	Inhibition (Candida albicans) [µg/mL]	Inhibition (Candida tropicalis) [µg/mL]	Inhibition (Cryptococcus neoformans) [µg/mL]	Inhibition (Microsporum canis) [µg/mL]	Inhibition [1] [µg/mL]	Inhibition (Phialophora verrucosa) [µg/mL]	Inhibition (Saprolegnia) [µg/mL]	Inhibition (Sporothrix schenckii) [µg/mL]	Inhibition (Trichophyton benhamiae) [µg/mL]	Inhibition (Trichophyton rubrum) [µg/mL]	C/I ratio [2]	C/I ratio [3]	C/I ratio [4]	C/I ratio [5]	C/I ratio [6]	C/I ratio [7]	C/I ratio [8]	C/I ratio [9]
CCC(C)n1ncn(-c2ccc(N3CCN(c4ccc(OC[C@@H]5COC(Cn6ccnc6)(c6ccc(Cl)cc6Cl)O5)cc4)CC3)cc2)c1=O (some centres undefined)	100	>100	1	10	>100	>100	100	>100	>100	1	1	1							
CC(C)CCn1ncn(-c2ccc(N3CCN(c4ccc(OC[C@@H]5COC(Cn6cncn6)(c6ccc(Cl)cc6Cl)O5)cc4)CC3)cc2)c1=O (some centres undefined)	>100	100	>100	>100	>100	>100	>100	>100	>100	100	>100	1	0						
O=c1n(-c2ccc(N3CCN(c4ccc(OC[C@@H]5COC(Cn6cncn6)(c6ccc(Cl)cc6Cl)O5)cc4)CC3)cc2)cnn1CC1CC1 (some centres undefined)	>100	100	>100	>100	>100	>100	100	>100	>100	10	10			0	1	1			
Oc1nncn1-c1ccc(N2CCN(c3ccc(OC[C@@H]4COC(Cn5cncn5)(c5ccc(Cl)cc5Cl)O4)cc3)CC2)cc1 (some centres undefined)	>100	>100	>100	>100	>100	>100	>100	>100	>100	>100	>100						0		
CCc1nnc(O)n1-c1ccc(N2CCN(c3ccc(OC[C@@H]4COC(Cn5ccnc5)(c5ccc(Cl)cc5Cl)O4)cc3)CC2)cc1 (some centres undefined)	>100	100	100	>100	>100	>100	>100	>100	>100	>100	>100			0					
CCCCn1ncn(-c2ccc(N3CCN(c4ccc(OC[C@@H]5COC(Cn6ccnc6)(c6ccc(Cl)cc6Cl)O5)cc4)CC3)cc2)c1=O (some centres undefined)	>100	100	100	>100	>100	>100	>100	>100	>100	100	10							4	0
CC(C)Cn1ncn(-c2ccc(N3CCN(c4ccc(OC[C@@H]5COC(Cn6ccnc6)(c6ccc(Cl)cc6Cl)O5)cc4)CC3)cc2)c1=O (some centres undefined)	>100	100	>100	>100	>100	> 100	>100	>100	>100	100	>100					1	0		
Oc1nncn1-c1ccc(N2CCN(c3ccc(OC[C@@H]4COC(Cn5ccnc5)(c5ccc(Cl)cc5Cl)O4)cc3)CC2)cc1 (some centres undefined)	>100	>100	100	>100	>100	>100	>100	>100	>100	100	>100		0						
CCn1nc(C)n(-c2ccc(N3CCN(c4ccc(OC[C@@H]5COC(Cn6ccnc6)(c6ccc(Cl)cc6Cl)O5)cc4)CC3)cc2)c1=O (some centres undefined)	>100	>100	100	>100	>100	>100	>100	>100	>100	100	>100		0	0					
CCn1ncn(-c2ccc(N3CCN(c4ccc(OC[C@@H]5COC(Cn6ccnc6)(c6ccc(Cl)cc6Cl)O5)cc4)CC3)cc2)c1=O (some centres undefined)	>100	100	100	>100	>100	>100	>100	>100	>100	100	10		0						
Cc1nn(C(C)C)c(=O)n1-c1ccc(N2CCN(c3ccc(OC[C@@H]4COC(Cn5cncn5)(c5ccc(Cl)cc5Cl)O4)cc3)CC2)cc1 (some centres undefined)	>100	>100	10	>100	>100	>100	>100	>100	>100	100	>100					1	0		
O=c1n(-c2ccc(N3CCN(c4ccc(OC[C@@H]5COC(Cn6cncn6)(c6ccc(Cl)cc6Cl)O5)cc4)CC3)cc2)cnn1C1CCCC1 (some centres undefined)	>100	>100	>100	>100	>100	>100	>100	>100	>100	100	>100			0	2	1			
Cc1nnc(O)n1-c1ccc(N2CCN(c3ccc(OC[C@@H]4COC(Cn5ccnc5)(c5ccc(Cl)cc5Cl)O4)cc3)CC2)cc1 (some centres undefined)	>100	100	10	100	>100	>100	>100	>100	>100	10	10						0		
CCCn1nc(C)n(-c2ccc(N3CCN(c4ccc(OC[C@@H]5COC(Cn6ccnc6)(c6ccc(Cl)cc6Cl)O5)cc4)CC3)cc2)c1=O (some centres undefined)	>100	100	100	>100	>100	>100	>100	>100	>100	>100	>100		0						
Cc1nnc(O)n1-c1ccc(N2CCN(c3ccc(OC[C@@H]4COC(Cn5cncn5)(c5ccc(Cl)cc5Cl)O4)cc3)CC2)cc1 (some centres undefined)	>100	>100	1	100	>100	>100	100	>100	>100	10	100						0		

Reference: ChEMBL document CHEMBL1122688, “Antimycotic azoles. 7. Synthesis and antifungal properties of a series of novel triazol-3-ones” (1984)
